Test results as given in ChEMBL document CHEMBL4346672, “Antimicrobial and KPC/AmpC inhibitory activity of functionalized benzosiloxaboroles” (Eur J Med Chem, 2019).
Converted amounts (≈) assume the structure as drawn. The source made the active and inactive calls. The rule behind the calls is not given here.

Experiments:
Escherichia coli = experiment: Antibacterial activity against Escherichia coli ATCC 25922 measured after 18 hrs by CLSI broth dilution method; type: functional; conditions: ATCC 25922, 18 h
In short: (§1)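 Broth MIC in Mueller-Hinton II broth following CLSI, compounds dissolved in DMSO. Strains subcultured twice on tryptic soy agar before testing. Growth read after 35 °C, 18 h.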

Staphylococcus aureus [1] = experiment: Antibacterial activity against Staphylococcus aureus ATCC 6538P measured after 18 hrs by CLSI broth dilution method; type: functional; in short: as §1
Pichia kudriavzevii = experiment: Antifungal activity against Candida krusei ATCC 6258 assessed as decrease in fungal cell growth at 0.78 to 12.5 mg/L incubated for 24 hrs by CLSI broth dilution method; type: functional; conditions: ATCC 6258, 24 h
In short: (§2)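 Yeast broth dilution in RPMI 1640 with 2% glucose, compounds in DMSO. Yeasts pre-grown on Sabouraud dextrose agar. Growth read after 35 °C, 24 h.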

Candida tropicalis [2] = experiment: Antifungal activity against Candida tropicalis IBA 171 assessed as decrease in fungal cell growth at 0.78 to 12.5 mg/L incubated for 24 hrs by CLSI broth dilution method; type: functional; conditions: IBA 171, 24 h; in short: as §2
Proteus mirabilis [3] = experiment: Antibacterial activity against Proteus mirabilis ATCC 12453 assessed as diameter of zone inhibition measured after 18 hrs by CLSI disc diffusion method; type: functional
In short: (§3)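 Disc diffusion on Mueller-Hinton II agar. Compounds dissolved in DMSO. Strains stored at -80 °C and subcultured twice on tryptic soy agar before testing. Inhibition zones read after 35 °C, 18 h.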

Candida albicans = experiment: Antifungal activity against Candida albicans ATCC 90028 assessed as diameter of zone inhibition incubated for 24 hrs by CLSI disc diffusion method; type: functional
In short: (§4)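 Yeast disc diffusion on Mueller-Hinton agar supplemented with 2% glucose and 0.5 mg/L methylene blue. Compounds in DMSO. Yeasts subcultured on Sabouraud dextrose agar before testing. Zones read after 35 °C, 24 h.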

Burkholderia cepacia = experiment: Antibacterial activity against Burkholderia cepacia ATCC 25416 assessed as diameter of zone inhibition measured after 18 hrs by CLSI disc diffusion method; type: functional; in short: as §3
Candida tropicalis [4] = experiment: Antifungal activity against Candida tropicalis IBA 171 assessed as diameter of zone inhibition incubated for 24 hrs by CLSI disc diffusion method; type: functional; in short: as §4
[5] = test system: Stenotrophomonas maltophilia; experiment: Antibacterial activity against Stenotrophomonas maltophilia ATCC 13637 assessed as diameter of zone inhibition measured after 18 hrs by CLSI disc diffusion method; type: functional; in short: as §3
Enterococcus faecalis [6] = experiment: Antibacterial activity against Enterococcus faecalis ATCC 29212 assessed as diameter of zone inhibition measured after 18 hrs by CLSI disc diffusion method; type: functional; in short: as §3
Acinetobacter baumannii [7] = experiment: Antibacterial activity against Acinetobacter baumannii ATCC 19606 assessed as fold reduction of MIC in presence of efflux pump inhibitor PAbetaN incubated for 18 hrs by broth microdilution method; type: functional
In short: (§5)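 MICs determined with and without PAβN at 50 mg/L in Mueller-Hinton broth containing 1 mM MgSO₄. 2-fold serial dilutions per CLSI. Fold change taken from the paired MICs after 35 °C, 18 h.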

Serratia marcescens [8] = experiment: Antibacterial activity against Serratia marcescens ATCC 13880 assessed as fold reduction of MIC in presence of efflux pump inhibitor PAbetaN incubated for 18 hrs by broth microdilution method; type: functional; in short: as §5
[9] = test system: Staphylococcus epidermidis; experiment: Antibacterial activity against Staphylococcus epidermidis ATCC 12228 assessed as diameter of zone inhibition measured after 18 hrs by CLSI disc diffusion method; type: functional; in short: as §3
Enterobacter cloacae [10] = experiment: Antibacterial activity against Enterobacter cloacae DSM 6234 assessed as fold reduction of MIC in presence of efflux pump inhibitor PAbetaN incubated for 18 hrs by broth microdilution method; type: functional; in short: as §5
Enterococcus faecium [11] = experiment: Antibacterial activity against Enterococcus faecium ATCC 6057 assessed as diameter of zone inhibition measured after 18 hrs by CLSI disc diffusion method; type: functional; in short: as §3
Klebsiella pneumoniae [12] = experiment: Antibacterial activity against Klebsiella pneumoniae ATCC 13883 assessed as fold reduction of MIC in presence of efflux pump inhibitor PAbetaN incubated for 18 hrs by broth microdilution method; type: functional; in short: as §5
Enterococcus faecium [13] = experiment: Antibacterial activity against Enterococcus faecium ATCC 6057 measured after 18 hrs by CLSI broth dilution method; type: functional; conditions: ATCC 6057, 18 h; in short: as §1
Serratia marcescens [14] = experiment: Antibacterial activity against Serratia marcescens ATCC 13880 measured after 18 hrs by CLSI broth dilution method; type: functional; conditions: ATCC 13880, 18 h; in short: as §1
Proteus mirabilis [15] = experiment: Antibacterial activity against Proteus mirabilis ATCC 12453 measured after 18 hrs by CLSI broth dilution method; type: functional; conditions: ATCC 12453, 18 h; in short: as §1
[16] = test system: Meyerozyma guilliermondii; experiment: Antifungal activity against Candida guilliermondii IBA 155 assessed as decrease in fungal cell growth at 0.78 to 12.5 mg/L incubated for 24 hrs by CLSI broth dilution method; type: functional; conditions: IBA 155, 24 h; in short: as §2
Pseudomonas aeruginosa [17] = experiment: Antibacterial activity against Pseudomonas aeruginosa ATCC 27853 assessed as diameter of zone inhibition measured after 18 hrs by CLSI disc diffusion method; type: functional, organism-based; in short: as §3
[18] = test system: Meyerozyma guilliermondii; experiment: Antifungal activity against Candida guilliermondii IBA 155 assessed as diameter of zone inhibition incubated for 24 hrs by CLSI disc diffusion method; type: functional; in short: as §4
Proteus mirabilis [19] = experiment: Antibacterial activity against Proteus mirabilis ATCC 12453 assessed as fold reduction of MIC in presence of efflux pump inhibitor PAbetaN incubated for 18 hrs by broth microdilution method; type: functional; in short: as §5
Enterobacter cloacae [20] = experiment: Antibacterial activity against Enterobacter cloacae DSM 6234 measured after 18 hrs by CLSI broth dilution method; type: functional; conditions: DSM 6234, 18 h; in short: as §1
Enterococcus faecalis [21] = experiment: Antibacterial activity against Enterococcus faecalis ATCC 29212 measured after 18 hrs by CLSI broth dilution method; type: functional; conditions: ATCC 29212, 18 h; in short: as §1
Acinetobacter baumannii [22] = experiment: Antibacterial activity against Acinetobacter baumannii ATCC 19606 assessed as diameter of zone inhibition measured after 18 hrs by CLSI disc diffusion method; type: functional; in short: as §3
Pseudomonas aeruginosa [23] = experiment: Antibacterial activity against Pseudomonas aeruginosa ATCC 27853 measured after 18 hrs by CLSI broth dilution method; type: functional; conditions: ATCC 27853, 18 h; in short: as §1
Candida parapsilosis = experiment: Antifungal activity against Candida parapsilosis ATCC 22019 assessed as decrease in fungal cell growth at 0.78 to 12.5 mg/L incubated for 24 hrs by CLSI broth dilution method; type: functional; conditions: Lodderomyces parapsilosis, ATCC 22019, 24 h; in short: as §2
[24] = test system: Staphylococcus epidermidis; experiment: Antibacterial activity against Staphylococcus epidermidis ATCC 12228 measured after 18 hrs by CLSI broth dilution method; type: functional; conditions: ATCC 12228, 18 h; in short: as §1
Bacillus subtilis = experiment: Antibacterial activity against Bacillus subtilis ATCC 6633 assessed as diameter of zone inhibition measured after 18 hrs by CLSI disc diffusion method; type: functional; in short: as §3
Staphylococcus aureus [25] = experiment: Antibacterial activity against Staphylococcus aureus ATCC 6538P assessed as diameter of zone inhibition measured after 18 hrs by CLSI disc diffusion method; type: functional; in short: as §3
Klebsiella pneumoniae [26] = conditions: ATCC 13883
[27] = test system: Bordetella bronchiseptica; experiment: Antibacterial activity against Bordetella bronchiseptica ATCC 4617 assessed as diameter of zone inhibition measured after 18 hrs by CLSI disc diffusion method; type: functional; in short: as §3
[28] = test system: Stenotrophomonas maltophilia; experiment: Antibacterial activity against Stenotrophomonas maltophilia ATCC 13637 assessed as fold reduction of MIC in presence of efflux pump inhibitor PAbetaN incubated for 18 hrs by broth microdilution method; type: functional; in short: as §5

| Structure (SMILES) | MIC (Escherichia coli) [µg/mL] | MIC (Staphylococcus aureus [1]) [µg/mL] | MIC (Pichia kudriavzevii) [µg/mL] | MIC (Candida tropicalis [2]) [µg/mL] | diameter of the inhibition zone (DIZ) (Proteus mirabilis [3]) | diameter of the inhibition zone (DIZ) (Candida albicans) | diameter of the inhibition zone (DIZ) (Burkholderia cepacia) [mm] | diameter of the inhibition zone (DIZ) (Candida tropicalis [4]) | diameter of the inhibition zone (DIZ) [5] [mm] | diameter of the inhibition zone (DIZ) (Enterococcus faecalis [6]) [mm] | fold change (FC) (Acinetobacter baumannii [7]) | fold change (FC) (Serratia marcescens [8]) | diameter of the inhibition zone (DIZ) [9] [mm] | fold change (FC) (Enterobacter cloacae [10]) | diameter of the inhibition zone (DIZ) (Enterococcus faecium [11]) [mm] | fold change (FC) (Klebsiella pneumoniae [12]) | MIC (Enterococcus faecium [13]) [µg/mL] | MIC (Serratia marcescens [14]) [µg/mL] | MIC (Proteus mirabilis [15]) [µg/mL] | MIC [16] [µg/mL] | other results |
| --- | --- | --- | --- | --- | --- | --- | --- | --- | --- | --- | --- | --- | --- | --- | --- | --- | --- | --- | --- | --- | --- |
| C[Si]1(C)OB(O)c2c(F)c3c(c(F)c21)B(O)OC3 | 200 (≈ 741 µM) | 6.25 (≈ 23.2 µM) | > 400 | > 400 | inactive | inactive | 23 | inactive | 15 | 28 | 8 | 16 | 35 | 8 | 28 | 16 | 25 (≈ 92.6 µM) | 400 (≈ 1480 µM) | 200 (≈ 741 µM) | > 400 | diameter of the inhibition zone (DIZ) (Pseudomonas aeruginosa [17]): inactive; diameter of the inhibition zone (DIZ) [18]: inactive; fold change (FC) (Proteus mirabilis [19]): 4; MIC (Enterobacter cloacae [20]): 200 µg/mL (≈ 741 µM); MIC (Enterococcus faecalis [21]): 25 µg/mL (≈ 92.6 µM); diameter of the inhibition zone (DIZ) (Acinetobacter baumannii [22]): 15 mm; MIC (Pseudomonas aeruginosa [23]): > 400 µg/mL; MIC (Candida parapsilosis): > 400 µg/mL; MIC [24]: 6.25 µg/mL (≈ 23.2 µM); diameter of the inhibition zone (DIZ) (Bacillus subtilis): 29 mm; diameter of the inhibition zone (DIZ) (Staphylococcus aureus [25]): 30 mm; DIZ (Klebsiella pneumoniae [26]): inactive; diameter of the inhibition zone (DIZ) [27]: inactive; fold change (FC) [28]: 8 |
| C[Si]1(C)OB(O)c2ccc(Cl)cc21 | 400 (≈ 1880 µM) | 50 (≈ 235 µM) | 25 (≈ 118 µM) | 6.25 (≈ 29.4 µM) | inactive | 28 mm | 11 | 15 mm | 19 | 17 | 16 | 16 | 33 | 64 | 14 | 32 | 50 (≈ 235 µM) | > 400 | > 400 | 25 (≈ 118 µM) | diameter of the inhibition zone (DIZ) (Pseudomonas aeruginosa [17]): inactive; diameter of the inhibition zone (DIZ) [18]: 30 mm; fold change (FC) (Proteus mirabilis [19]): 4; MIC (Enterobacter cloacae [20]): > 400 µg/mL; MIC (Enterococcus faecalis [21]): 100 µg/mL (≈ 471 µM); diameter of the inhibition zone (DIZ) (Acinetobacter baumannii [22]): 13 mm; MIC (Pseudomonas aeruginosa [23]): > 400 µg/mL; MIC (Candida parapsilosis): 25 µg/mL (≈ 118 µM); MIC [24]: 25 µg/mL (≈ 118 µM); diameter of the inhibition zone (DIZ) (Bacillus subtilis): 34 mm; diameter of the inhibition zone (DIZ) (Staphylococcus aureus [25]): 20 mm; DIZ (Klebsiella pneumoniae [26]): inactive; diameter of the inhibition zone (DIZ) [27]: 11 mm; fold change (FC) [28]: 16 |
